According to ChEMBL document CHEMBL1153829, “Exploiting chemical libraries, structure, and genomics in the search for kinase inhibitors” (Science, 1998):
The source made the active and inactive calls. No cut-off for these calls is given here.

How the values were obtained:
Saccharomyces cerevisiae [1] = assay: Induction of HAP4 gene expression in delta snq2, delta pdr5 and delta erg6 knock out yeast YRP1 bearing cdc28-4 mutant allele at 25 µM after 2 hrs by high-density oligonucleotide array; assay type: functional, organism-based; conditions: 25 M
Summary of the method: (§1)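 cdc28-4 temperature-sensitive strain and its isogenic wild type were profiled at the permissive temperature of 25°C. Polyadenylated mRNA was converted to biotin-labeled cRNA and hybridized to high-density oligonucleotide arrays. Transcripts changing more than twofold were scored, from triplicate hybridizations of RNA from a single experiment.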

Saccharomyces cerevisiae [2] = assay: Induction of PFK26 gene expression in delta snq2, delta pdr5 and delta erg6 knock out yeast YRP1 at 25 µM after 2 hrs by high-density oligonucleotide array; assay type: functional, organism-based; conditions: 25 M
Summary of the method: (§2)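 Drug-sensitized yeast strain grown to late logarithmic phase, then exposed to 25 μM inhibitor for 2 h. Polyadenylated mRNA was isolated and converted to biotin-labeled cRNA, which was hybridized to a set of four arrays carrying over 260,000 25-nucleotide oligomers. Transcripts changing more than twofold were scored, from triplicate hybridizations in each of two independent experiments.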

Saccharomyces cerevisiae [3] = assay: Upregulation of PDR15 gene expression in delta snq2, delta pdr5 and delta erg6 knock out yeast YRP1 at 25 µM after 2 hrs by high-density oligonucleotide array; assay type: functional, organism-based; conditions: 25 M; summary of the method: as §2
Saccharomyces cerevisiae [4] = assay: Downregulation of CLB1 mRNA expression in delta snq2, delta pdr5 and delta erg6 knock out yeast YRP1 at 25 µM after 2 hrs by high-density oligonucleotide array; assay type: functional, organism-based; conditions: 25 M
Summary of the method: (§3)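 Drug-sensitized S. cerevisiae cultures grown to late logarithmic phase, then exposed to 25 μM inhibitor for 2 h. Polyadenylated mRNA isolated, converted to biotin-labeled cRNA and hybridized to a set of four high-density arrays carrying more than 260,000 25-nucleotide oligomers. Transcripts scored as changed when they shifted more than twofold in triplicate hybridizations for each of two independent experiments.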

Saccharomyces cerevisiae [5] = assay: Induction of ALD4 gene expression in delta snq2, delta pdr5 and delta erg6 knock out yeast YRP1 at 25 µM after 2 hrs by high-density oligonucleotide array; assay type: functional, organism-based; conditions: 25 M; summary of the method: as §3
Saccharomyces cerevisiae [6] = assay: Effect on YHR143W gene expression in delta snq2, delta pdr5 and delta erg6 knock out yeast YRP1 assessed as change in mRNA level at 25 µM after 2 hrs by high-density oligonucleotide array; assay type: functional, organism-based; conditions: 25 M; summary of the method: as §3
Saccharomyces cerevisiae [7] = assay: Upregulation of YPT53 gene expression in delta snq2, delta pdr5 and delta erg6 knock out yeast YRP1 at 25 µM after 2 hrs by high-density oligonucleotide array; assay type: functional, organism-based; conditions: 25 M; summary of the method: as §2
Saccharomyces cerevisiae [8] = assay: Upregulation of GSC2 gene expression in delta snq2, delta pdr5 and delta erg6 knock out yeast YRP1 at 25 µM after 2 hrs by high-density oligonucleotide array; assay type: functional, organism-based; conditions: 25 M; summary of the method: as §2
Saccharomyces cerevisiae [9] = assay: Decrease in RPS24A mRNA level in delta snq2, delta pdr5 and delta erg6 knock out yeast YRP1 at 25 µM after 2 hrs by high-density oligonucleotide array; assay type: functional; summary of the method: as §3
Saccharomyces cerevisiae [10] = assay: Induction of GPH1 gene expression in delta snq2, delta pdr5 and delta erg6 knock out yeast YRP1 bearing cdc28-4 mutant allele at 25 µM after 2 hrs by high-density oligonucleotide array; assay type: functional, organism-based; conditions: 25 M; summary of the method: as §1
Saccharomyces cerevisiae [11] = assay: Upregulation of YDL223c gene expression in delta snq2, delta pdr5 and delta erg6 knock out yeast YRP1 at 25 µM after 2 hrs by high-density oligonucleotide array; assay type: functional, organism-based; conditions: 25 M; summary of the method: as §2
Saccharomyces cerevisiae [12] = assay: Effect on HAC1 gene expression in delta snq2, delta pdr5 and delta erg6 knock out yeast YRP1 assessed as change in mRNA level at 25 µM after 2 hrs by high-density oligonucleotide array; assay type: functional, organism-based; summary of the method: as §3
Saccharomyces cerevisiae [13] = assay: Increase in PHO80 mRNA level in delta snq2, delta pdr5 and delta erg6 knock out yeast YRP1 at 25 µM after 2 hrs by high-density oligonucleotide array; assay type: functional, organism-based; summary of the method: as §3
Saccharomyces cerevisiae [14] = assay: Increase in PHO84 mRNA level in delta snq2, delta pdr5 and delta erg6 knock out yeast YRP1 at 25 µM after 2 hrs by high-density oligonucleotide array; assay type: functional, organism-based; summary of the method: as §3
Saccharomyces cerevisiae [15] = assay: Effect on YLR311C gene expression in delta snq2, delta pdr5 and delta erg6 knock out yeast YRP1 bearing cdc28-4 mutant allele assessed as change in mRNA level at 25 µM after 2 hrs by high-density oligonucleotide array; assay type: functional, organism-based; conditions: 25 M
Saccharomyces cerevisiae [16] = assay: Induction of YAL061W gene expression in delta snq2, delta pdr5 and delta erg6 knock out yeast YRP1 at 25 µM after 2 hrs by high-density oligonucleotide array; assay type: functional, organism-based; conditions: 25 M; summary of the method: as §2
Saccharomyces cerevisiae [17] = assay: Increase in PHO8 mRNA level in delta snq2, delta pdr5 and delta erg6 knock out yeast YRP1 at 25 µM after 2 hrs by high-density oligonucleotide array; assay type: functional, organism-based; summary of the method: as §3
Saccharomyces cerevisiae [18] = assay: Upregulation of PMC1 gene expression in delta snq2, delta pdr5 and delta erg6 knock out yeast YRP1 at 25 µM after 2 hrs by high-density oligonucleotide array; assay type: functional, organism-based; summary of the method: as §2
Saccharomyces cerevisiae [19] = assay: Effect on YOR248W gene expression in delta snq2, delta pdr5 and delta erg6 knock out yeast YRP1 bearing cdc28-4 mutant allele assessed as change in mRNA level at 25 µM after 2 hrs by high-density oligonucleotide array; assay type: functional, organism-based; conditions: 25 M
Saccharomyces cerevisiae [20] = assay: Induction of PGM2 gene expression in delta snq2, delta pdr5 and delta erg6 knock out yeast YRP1 at 25 µM after 2 hrs by high-density oligonucleotide array; assay type: functional, organism-based; conditions: 25 M; summary of the method: as §2
Saccharomyces cerevisiae [21] = assay: Upregulation of HSP82 gene expression in delta snq2, delta pdr5 and delta erg6 knock out yeast YRP1 at 25 µM after 2 hrs by high-density oligonucleotide array; assay type: functional, organism-based; summary of the method: as §2
Saccharomyces cerevisiae [22] = assay: Increase in PHO81 mRNA level in delta snq2, delta pdr5 and delta erg6 knock out yeast YRP1 at 25 µM after 2 hrs by high-density oligonucleotide array; assay type: functional, organism-based; conditions: 25 M; summary of the method: as §3
Saccharomyces cerevisiae [23] = assay: Growth inhibition of delta snq2, delta pdr5 and delta erg6 knock out yeast YRP1 assessed as synchronization by FACS analysis; assay type: functional, organism-based
Saccharomyces cerevisiae [24] = assay: Upregulation of HSP104 gene expression in delta snq2, delta pdr5 and delta erg6 knock out yeast YRP1 at 25 µM after 2 hrs by high-density oligonucleotide array; assay type: functional, organism-based; conditions: 25 M; summary of the method: as §2
Saccharomyces cerevisiae [25] = assay: Effect on ATR1 gene expression in delta snq2, delta pdr5 and delta erg6 knock out yeast YRP1 bearing cdc28-4 mutant allele assessed as change in mRNA level at 25 µM after 2 hrs by high-density oligonucleotide array; assay type: functional, organism-based
Saccharomyces cerevisiae [26] = assay: Effect on TFS1 gene expression in delta snq2, delta pdr5 and delta erg6 knock out yeast YRP1 assessed as change in mRNA level at 25 µM after 2 hrs by high-density oligonucleotide array; assay type: functional, organism-based; summary of the method: as §3
Saccharomyces cerevisiae [27] = assay: Effect on YER037w gene expression in delta snq2, delta pdr5 and delta erg6 knock out yeast YRP1 bearing cdc28-4 mutant allele assessed as change in mRNA level at 25 µM after 2 hrs by high-density oligonucleotide array; assay type: functional, organism-based
Saccharomyces cerevisiae [28] = assay: Down regulation of CLB2 mRNA expression in delta snq2, delta pdr5 and delta erg6 knock out yeast YRP1 assessed as change in mRNA level at 25 µM after 2 hrs by high-density oligonucleotide array; assay type: functional, organism-based; summary of the method: as §3
Saccharomyces cerevisiae [29] = assay: Effect on YCL009c gene expression in delta snq2, delta pdr5 and delta erg6 knock out yeast YRP1 bearing cdc28-4 mutant allele assessed as change in mRNA level at 25 µM after 2 hrs by high-density oligonucleotide array; assay type: functional, organism-based
Saccharomyces cerevisiae [30] = assay: Increase in PCL5 mRNA level in delta snq2, delta pdr5 and delta erg6 knock out yeast YRP1 at 25 µM after 2 hrs by high-density oligonucleotide array; assay type: functional, organism-based; summary of the method: as §3
Saccharomyces cerevisiae [31] = assay: Decrease in RPL26B mRNA level in delta snq2, delta pdr5 and delta erg6 knock out yeast YRP1 at 25 µM after 2 hrs by high-density oligonucleotide array; assay type: functional; summary of the method: as §3

Question: For `CC(C)n1cnc2/c(=N/c3cccc(Cl)c3)nc(NCCO)[nH]c21`, which Activity (Saccharomyces cerevisiae [1]) is on record?
Answer: Active

Question: What about the Activity (Saccharomyces cerevisiae [2]) of the same compound?
Answer: Active

Question: What about the Activity (Saccharomyces cerevisiae [3]) of the same compound?
Answer: Active

Question: What about the Activity (Saccharomyces cerevisiae [4]) of the same compound?
Answer: Active

Question: What about the Activity (Saccharomyces cerevisiae [5]) of the same compound?
Answer: Active

Question: What about the Activity (Saccharomyces cerevisiae [6]) of the same compound?
Answer: Active

Question: What about the Activity (Saccharomyces cerevisiae [7]) of the same compound?
Answer: Active

Question: And the Activity (Saccharomyces cerevisiae [8])?
Answer: Active

Question: And the “fold change (FC)” value (Saccharomyces cerevisiae [9])?
Answer: 3

Question: What about the Activity (Saccharomyces cerevisiae [10]) of the same compound?
Answer: Active

Question: And the Activity (Saccharomyces cerevisiae [11])?
Answer: Active

Question: And the Activity (Saccharomyces cerevisiae [12])?
Answer: Active

Question: And the Activity (Saccharomyces cerevisiae [13])?
Answer: Active

Question: What about the Activity (Saccharomyces cerevisiae [14]) of the same compound?
Answer: Active

Question: And the Activity (Saccharomyces cerevisiae [15])?
Answer: Active

Question: What about the Activity (Saccharomyces cerevisiae [16]) of the same compound?
Answer: Active

Question: What about the Activity (Saccharomyces cerevisiae [17]) of the same compound?
Answer: Active

Question: And the Activity (Saccharomyces cerevisiae [18])?
Answer: Active

Question: And the Activity (Saccharomyces cerevisiae [19])?
Answer: Active

Question: What about the Activity (Saccharomyces cerevisiae [20]) of the same compound?
Answer: Active

Question: What about the Activity (Saccharomyces cerevisiae [21]) of the same compound?
Answer: Active

Question: What about the Activity (Saccharomyces cerevisiae [22]) of the same compound?
Answer: Active

Question: What about the Activity (Saccharomyces cerevisiae [23]) of the same compound?
Answer: inactive

Question: And the Activity (Saccharomyces cerevisiae [24])?
Answer: Active

Question: And the Activity (Saccharomyces cerevisiae [25])?
Answer: Active

Question: And the Activity (Saccharomyces cerevisiae [26])?
Answer: Active

Question: What about the Activity (Saccharomyces cerevisiae [27]) of the same compound?
Answer: Active

Question: What about the Activity (Saccharomyces cerevisiae [28]) of the same compound?
Answer: Active

Question: And the Activity (Saccharomyces cerevisiae [29])?
Answer: Active

Question: And the Activity (Saccharomyces cerevisiae [30])?
Answer: Active

Question: And the “fold change (FC)” value (Saccharomyces cerevisiae [31])?
Answer: 3

Question: What does the source list for `CN1CC[C@H](c2c(O)cc(O)c3c(=O)cc(-c4ccccc4Cl)oc23)[C@H](O)C1` [ALVOCIDIB]?
Answer: Activity (Saccharomyces cerevisiae [1]): Active; Activity (Saccharomyces cerevisiae [2]): Active; Activity (Saccharomyces cerevisiae [3]): Active; Activity (Saccharomyces cerevisiae [4]): Active; Activity (Saccharomyces cerevisiae [5]): Active; Activity (Saccharomyces cerevisiae [6]): Active; Activity (Saccharomyces cerevisiae [7]): Active; Activity (Saccharomyces cerevisiae [8]): Active; fold change (FC) (Saccharomyces cerevisiae [9]): 3; Activity (Saccharomyces cerevisiae [10]): Active; Activity (Saccharomyces cerevisiae [11]): Active; Activity (Saccharomyces cerevisiae [12]): Active; Activity (Saccharomyces cerevisiae [13]): Active; Activity (Saccharomyces cerevisiae [14]): Active; Activity (Saccharomyces cerevisiae [15]): Active; Activity (Saccharomyces cerevisiae [16]): Active; Activity (Saccharomyces cerevisiae [17]): Active; Activity (Saccharomyces cerevisiae [18]): Active; Activity (Saccharomyces cerevisiae [19]): Active; Activity (Saccharomyces cerevisiae [20]): Active; Activity (Saccharomyces cerevisiae [21]): Active; Activity (Saccharomyces cerevisiae [22]): Active; Activity (Saccharomyces cerevisiae [23]): inactive; Activity (Saccharomyces cerevisiae [24]): Active; Activity (Saccharomyces cerevisiae [25]): Active; Activity (Saccharomyces cerevisiae [26]): Active; Activity (Saccharomyces cerevisiae [27]): Active; Activity (Saccharomyces cerevisiae [28]): Active; Activity (Saccharomyces cerevisiae [29]): Active; Activity (Saccharomyces cerevisiae [30]): Active; fold change (FC) (Saccharomyces cerevisiae [31]): 3
